Legend:
HSC-2 [1] = experiment: Cytotoxicity against human HSC2 cells; format: functional
Method in brief: (§1)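 Human oral squamous carcinoma HSC-2 cells and normal human gingival fibroblasts (HGF) were incubated 24 h with compound added in EtOH (final EtOH in medium below 1%). Viable cells were read as A540 against untreated controls. CC50 is reported in mM as the mean of duplicate determinations.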

[2] = Cytotoxicity against HGF cells; format: cell-based; conditions: human; method in brief: as §1
HSC-2 [3] = experiment: Selectivity ratio CC50 for HGF to CC50 for human HSC-2 cells

SMILES	CC50 (HSC-2 [1])	CC50 [2]	Ratio (HSC-2 [3])
CC1(C)C=Cc2c(cc3oc4c(O)cccc4c(=O)c3c2O)O1	480 µM	> 650 µM	>1.4
CC(C)=CCc1c(O)cc2oc3ccc(O)cc3c(=O)c2c1O	> 640 µM	> 640 µM	
COc1cc(-c2coc3cc(O)cc(O)c3c2=O)ccc1O [3'-O-METHYLOROBOL]	160 µM	> 670 µM	>4.2
CC1(C)C=Cc2c(cc3occ(-c4ccc(O)cc4)c(=O)c3c2O)O1 [ALPINUMISOFLAVONE]	400 µM	> 600 µM	>1.5
C=CC(C)(C)c1c(O)cc2oc3c(O)c(O)cc(CC=C(C)C)c3c(=O)c2c1O [ALVAXANTHONE]	22 µM	25 µM	1.1
COc1c2ccoc2cc2oc(=O)ccc12 [BERGAPTEN]	720 µM	> 930 µM	>1.3
COc1cc(O)c(C(=O)c2cccc(O)c2CC=C(C)C)c(O)c1 [CUDRANONE]	400 µM	> 610 µM	>1.5
CC(C)=CCc1c(O)cccc1C(=O)c1cc2c(cc1O)OC(C)(C)C=C2 [CUDRAPHENONE A]	170 µM	430 µM	2.5
CC(C)=CCc1cc(C(=O)c2cccc(O)c2CC=C(C)C)c(O)cc1O [CUDRAPHENONE B]	36 µM	90 µM	2.5
CC(C)=CCc1c(O)cccc1C(=O)c1c(O)cc(O)c2c1OC(C)(C)C=C2 [CUDRAPHENONE C]	92 µM	190 µM	2.1
CC(C)=CCc1c(O)cccc1C(=O)c1c(O)cc(O)c(CC=C(C)C)c1O [CUDRAPHENONE D]	52 µM	190 µM	3.7
CC1Oc2cc3oc4c(O)c5c(cc4c(=O)c3c(O)c2C1(C)C)C=CC(C)(C)O5 (centres undefined) [GERONTOXANTHONE A]	> 510 µM	> 510 µM	
C=CC(C)(C)c1c(O)cc2oc3c(O)c4c(cc3c(=O)c2c1O)C=CC(C)(C)O4 [GERONTOXANTHONE B]	390 µM	> 510 µM	>1.3
CC(C)=CCc1cc2c(=O)c3c(O)c4c(cc3oc2c(O)c1O)OC(C)C4(C)C (centres undefined) [GERONTOXANTHONE G]	> 510 µM	> 510 µM	
CC(C)=CCc1c(O)cc(O)c2c(=O)c3c(CC=C(C)C)c(O)ccc3oc12 [GERONTOXANTHONE H]	120 µM	200 µM	1.7
C=CC(C)(C)c1c(O)c(CC=C(C)C)c(O)c2c(=O)c3ccc(O)c(O)c3oc12 [GERONTOXANTHONE I]	430 µM	> 510 µM	>1.1
C=CC(C)(C)c1c(O)cc2oc3c(O)c(O)c(CC=C(C)C)cc3c(=O)c2c1O [ISOALVAXANTHONE]	35 µM	58 µM	1.6
C=CC(C)(C)c1c2c(c(O)c3c(=O)c4ccc(O)c(O)c4oc13)C=CC(C)(C)O2 [MACLURAXANTHONE]	> 510 µM	> 510 µM	
O=C1C[C@@H](c2ccc(O)cc2)Oc2cc(O)cc(O)c21 [NARINGENIN]	550 µM	> 740 µM	>1.3
CC(C)=CCc1c(O)cc(O)c2c1OC(c1ccc(O)cc1)CC2=O (centres undefined) [SOPHORAFLAVANONE B]	130 µM	190 µM	1.5
CC(C)=CCc1c(O)cc2occ(-c3ccc(O)cc3)c(=O)c2c1O [WIGHTEONE]	120 µM	250 µM	2.1
